Columns and labels:
SK-MEL-28 = experiment: Cytotoxicity against human SK-MEL-28 cells after 48 hrs by SRB assay; assay type: functional; details: SK-MEL-28, 48 h; for CC50: read-out: LC50 (the source's name)
How it was run: (§1)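 NCI-60 five-dose screen at 10−8 to 10−4 M. Cells were plated at 5,000–40,000/well in RPMI 1640 with 5% FBS and 2 mM L-glutamine, then preincubated 24 h, and time-zero plates were TCA-fixed. Compound was added from DMSO stocks and exposed 48 h at 37 °C. Cells were TCA-fixed, SRB-stained, and read at 515 nm. LC50 is the concentration halving the cell population through cell death.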

SK-MEL-5 = experiment: Cytotoxicity against human SK-MEL-5 cells after 48 hrs by SRB assay; assay type: functional; details: SK-MEL-5, 48 h; for CC50: read-out: LC50 (the source's name); how it was run: as §1
[1] = Cytotoxicity against hematopoietic progenitor cells isolated from human umbilical cord blood by annexin V staining-based flow cytometric analysis; assay type: cell-based
How it was run: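 Cord-blood mononuclear cells from Ficoll-Paque were plated in serum-free medium, with drug from a DMSO stock (≤0.5% DMSO final). Cells were stained for CD34, CD45 and annexin V. The non-apoptotic fraction (annexin V-negative within the CD34+CD45dim compartment) was normalized to vehicle, and EC50 was fitted where possible. Triplicate.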

ACHN = experiment: Cytotoxicity against human ACHN cells after 48 hrs by SRB assay; assay type: functional; details: for CC50: read-out: LC50 (the source's name); how it was run: as §1
786-0 = experiment: Cytotoxicity against human 786-0 cells after 48 hrs by SRB assay; assay type: functional; details: 786-0, 48 h; for CC50: read-out: LC50 (the source's name); how it was run: as §1
HT-29 = experiment: Cytotoxicity against human HT-29 cells after 48 hrs by SRB assay; assay type: functional; details: HT-29, 48 h; for CC50: read-out: LC50 (the source's name); how it was run: as §1
[2] = Antileukemic activity against human AML04 cells after 24 hrs by annexin V/7-AAD staining-based flow cytometric analysis; assay type: functional, cell-based
How it was run: (§2)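 Primary AML specimens from consenting donors, isolated by Ficoll-Paque gradient and sometimes cryopreserved. Cells were held 1 h in serum-free IMDM with 20% BIT 9500, LDL and β-mercaptoethanol before drug (DMSO stock diluted in PBS, ≤0.5% DMSO final). Exposure was 24 h over 0.5-10 μM. Annexin V/7-AAD double-negative cells, normalized to vehicle, gave the EC50. Run in triplicate.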

CCRF-CEM = experiment: Cytotoxicity against human CCRF-CEM cells after 48 hrs by SRB assay; assay type: functional; details: for CC50: read-out: LC50 (the source's name); how it was run: as §1
NCI-H522 = experiment: Cytotoxicity against human NCI-H522 cells after 48 hrs by SRB assay; assay type: functional; details: NCI-H522, 48 h; for CC50: read-out: LC50 (the source's name); how it was run: as §1
SF-539 = experiment: Cytotoxicity against human SF539 cells after 48 hrs by SRB assay; assay type: functional; details: SF-539, 48 h; for CC50: read-out: LC50 (the source's name); how it was run: as §1
OVCAR-5 = experiment: Cytotoxicity against human OVCAR5 cells after 48 hrs by SRB assay; assay type: functional; details: OVCAR-5, 48 h; for CC50: read-out: LC50 (the source's name); how it was run: as §1
MDA-MB-468 = experiment: Cytotoxicity against human MDA-MB-468 cells after 48 hrs by SRB assay; assay type: functional; details: MDA-MB-468, 48 h; how it was run: as §1
K562 = experiment: Cytotoxicity against human K562 cells after 48 hrs by SRB assay; assay type: functional; details: K562, 48 h; for CC50: read-out: LC50 (the source's name); how it was run: as §1
RPMI-8226 = experiment: Cytotoxicity against human RPMI8226 cells after 48 hrs by SRB assay; assay type: functional; details: RPMI-8226, 48 h; for CC50: read-out: LC50 (the source's name); how it was run: as §1
Malme-3M = experiment: Cytotoxicity against human MALME-3M cells after 48 hrs by SRB assay; assay type: functional; details: for CC50: read-out: LC50 (the source's name); how it was run: as §1
A498 = experiment: Cytotoxicity against human A498 cells after 48 hrs by SRB assay; assay type: functional; details: A498, 48 h; for CC50: read-out: LC50 (the source's name); how it was run: as §1
OVCAR-3 = experiment: Cytotoxicity against human OVCAR3 cells after 48 hrs by SRB assay; assay type: functional; details: OVCAR-3, 48 h; for CC50: read-out: LC50 (the source's name); how it was run: as §1
UACC-257 = experiment: Cytotoxicity against human UACC257 cells after 48 hrs by SRB assay; assay type: functional; details: UACC-257, 48 h; for CC50: read-out: LC50 (the source's name)
How it was run: (§3)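 NCI-60 screen: cells grown in RPMI 1640 with 5% FBS and 2 mM L-glutamine, plated at 5,000–40,000 cells/well by doubling time, and preincubated 24 h at 37 °C before drug. Drug was diluted from DMSO stock and given at five concentrations, 10−4 to 10−8 M, for 48 h. Cells fixed with cold TCA, SRB stained, OD read at 515 nm against time-zero and vehicle plates. LC50 taken as the concentration that halves cell population through cell death.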

HL-60(TB) = experiment: Cytotoxicity against human HL-60(TB) cells after 48 hrs by SRB assay; assay type: functional; details: HL-60, 48 h; for CC50: read-out: LC50 (the source's name); how it was run: as §1
T47D = experiment: Cytotoxicity against human T47D cells after 48 hrs by SRB assay; assay type: functional; details: for CC50: read-out: LC50 (the source's name); how it was run: as §3
UO-31 = experiment: Cytotoxicity against human UO31 cells after 48 hrs by SRB assay; assay type: functional; details: UO-31, 48 h; for CC50: read-out: LC50 (the source's name); how it was run: as §3
SF-268 = experiment: Cytotoxicity against human SF268 cells after 48 hrs by SRB assay; assay type: functional; details: SF-268, 48 h; for CC50: read-out: LC50 (the source's name); how it was run: as §1
SW-620 = experiment: Cytotoxicity against human SW620 cells after 48 hrs by SRB assay; assay type: functional; details: SW-620, 48 h; for CC50: read-out: LC50 (the source's name); how it was run: as §3
BT-549 = experiment: Cytotoxicity against human BT549 cells after 48 hrs by SRB assay; assay type: functional; details: BT-549, 48 h; how it was run: as §1
HOP-92 = experiment: Cytotoxicity against human HOP92 cells after 48 hrs by SRB assay; assay type: functional; details: HOP-92, 48 h; for CC50: read-out: LC50 (the source's name); how it was run: as §1
M14 = experiment: Cytotoxicity against human M14 cells after 48 hrs by SRB assay; assay type: functional; details: M14, 48 h; for CC50: read-out: LC50 (the source's name); how it was run: as §1
COLO 205 = experiment: Cytotoxicity against human COLO205 cells after 48 hrs by SRB assay; assay type: functional; details: COLO 205, 48 h; for CC50: read-out: LC50 (the source's name); how it was run: as §1
[3] = Antileukemic activity against human AML02 cells after 24 hrs by annexin V/7-AAD staining-based flow cytometric analysis; assay type: functional, cell-based; how it was run: as §2
[4] = Antileukemic activity against human M9-ENL1 cells after 24 hrs by annexin V/7-AAD staining-based flow cytometric analysis; assay type: functional, cell-based
How it was run: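 M9-ENL1 cells in alpha-MEM with 5% human plasma, 20% FBS, SCF, IL-3, IL-7 and FLT3. Drug came from a DMSO stock diluted in PBS (≤0.5% DMSO final), for 24 h over 0.5-10 μM. Cells negative for both annexin V and 7-AAD were taken as non-apoptotic and normalized to vehicle. EC50 read from dose-response curves, triplicate.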

[5] = Cytotoxicity against human EKVX cells after 48 hrs by SRB assay; assay type: functional; how it was run: as §1
[6] = Antileukemic activity against human AML03 cells after 24 hrs by annexin V/7-AAD staining-based flow cytometric analysis; assay type: functional, cell-based; how it was run: as §2

SMILES: C=C1C(=O)O[C@H]2[C@H]1CC/C(COC(=O)NCCCCCNC(=O)OC/C1=C/CC[C@@]3(C)O[C@H]3[C@H]3OC(=O)C(=C)[C@@H]3CC1)=C\CC[C@@]1(C)O[C@@H]21
- GI50 (SK-MEL-28): 1.58 µM
- CC50 (SK-MEL-28): 12.6 µM
- GI50 (SK-MEL-5): 3.19 µM
- CC50 (SK-MEL-5): 37 µM
- EC50 [1]: > 10 µM
- GI50 (ACHN): 3.05 µM
- CC50 (ACHN): 35.4 µM
- GI50 (786-0): 1.57 µM
- CC50 (786-0): 6.39 µM
- GI50 (HT-29): 0.51 µM
- CC50 (HT-29): 4.85 µM
- EC50 [2]: 3.5 µM
- GI50 (CCRF-CEM): 0.28 µM
- CC50 (CCRF-CEM): > 100 µM
- GI50 (NCI-H522): 0.22 µM
- CC50 (NCI-H522): 0.88 µM
- GI50 (SF-539): 1.92 µM
- CC50 (SF-539): 12.7 µM
- GI50 (OVCAR-5): 1.67 µM
- CC50 (OVCAR-5): 7.47 µM
- GI50 (MDA-MB-468): 1.06 µM
- LC50 (MDA-MB-468): 24.7 µM
- GI50 (K562): 0.56 µM
- CC50 (K562): > 100 µM
- GI50 (RPMI-8226): 0.78 µM
- CC50 (RPMI-8226): > 100 µM
- GI50 (Malme-3M): 2.06 µM
- CC50 (Malme-3M): 27.3 µM
- GI50 (A498): 6.24 µM
- CC50 (A498): 47.5 µM
- GI50 (OVCAR-3): 0.76 µM
- CC50 (OVCAR-3): 5.07 µM
- GI50 (UACC-257): 2.07 µM
- CC50 (UACC-257): 42.4 µM
- GI50 (HL-60(TB)): 0.31 µM
- CC50 (HL-60(TB)): > 100 µM
- GI50 (T47D): 1.6 µM
- CC50 (T47D): > 100 µM
- GI50 (UO-31): 8.9 µM
- CC50 (UO-31): 52.3 µM
- GI50 (SF-268): 3.08 µM
- CC50 (SF-268): 42.3 µM
- GI50 (SW-620): 0.43 µM
- CC50 (SW-620): 5.14 µM
- GI50 (BT-549): 1 µM
- LC50 (BT-549): 4.96 µM
- GI50 (HOP-92): 1.3 µM
- CC50 (HOP-92): 8.61 µM
- GI50 (M14): 1.71 µM
- CC50 (M14): 8.2 µM
- GI50 (COLO 205): 0.52 µM
- CC50 (COLO 205): 7.97 µM
- EC50 [3]: 0.9 µM
- EC50 [4]: 0.57 µM

SMILES: C=C1C(=O)O[C@H]2[C@H]1CC/C(COC(=O)NCCCCNC(=O)OC/C1=C/CC[C@@]3(C)O[C@H]3[C@H]3OC(=O)C(=C)[C@@H]3CC1)=C\CC[C@@]1(C)O[C@@H]21
- GI50 (SK-MEL-28): 0.52 µM
- CC50 (SK-MEL-28): 8.08 µM
- GI50 (SK-MEL-5): 3.33 µM
- CC50 (SK-MEL-5): 41.4 µM
- EC50 [1]: > 10 µM
- GI50 (ACHN): 3.44 µM
- CC50 (ACHN): 39.8 µM
- GI50 (786-0): 1.99 µM
- CC50 (786-0): 9.11 µM
- GI50 (HT-29): 0.6 µM
- CC50 (HT-29): > 100 µM
- EC50 [2]: 4.2 µM
- GI50 [5]: 3.69 µM
- CC50 ([5]; read-out: LC50 (the source's name)): 37.3 µM
- GI50 (CCRF-CEM): 0.27 µM
- CC50 (CCRF-CEM): > 100 µM
- GI50 (NCI-H522): 0.16 µM
- CC50 (NCI-H522): 0.84 µM
- GI50 (SF-539): 1.55 µM
- CC50 (SF-539): 8.84 µM
- GI50 (OVCAR-5): 1.75 µM
- CC50 (OVCAR-5): 7.79 µM
- GI50 (MDA-MB-468): 0.42 µM
- LC50 (MDA-MB-468): 7.76 µM
- GI50 (K562): 0.66 µM
- CC50 (K562): > 100 µM
- GI50 (RPMI-8226): 0.54 µM
- CC50 (RPMI-8226): > 100 µM
- GI50 (Malme-3M): 0.45 µM
- CC50 (Malme-3M): 8.43 µM
- GI50 (A498): 6.36 µM
- CC50 (A498): 43.9 µM
- GI50 (OVCAR-3): 0.69 µM
- CC50 (OVCAR-3): 4.76 µM
- GI50 (UACC-257): 1.68 µM
- CC50 (UACC-257): 22.9 µM
- GI50 (HL-60(TB)): 0.25 µM
- CC50 (HL-60(TB)): > 100 µM
- GI50 (T47D): 1.51 µM
- CC50 (T47D): > 100 µM
- GI50 (UO-31): 7.61 µM
- CC50 (UO-31): 47.7 µM
- GI50 (SF-268): 3.18 µM
- CC50 (SF-268): 51 µM
- GI50 (SW-620): 0.58 µM
- CC50 (SW-620): 5.56 µM
- GI50 (BT-549): 1.6 µM
- LC50 (BT-549): 8.23 µM
- GI50 (HOP-92): 0.28 µM
- CC50 (HOP-92): 46.1 µM
- GI50 (M14): 1.97 µM
- CC50 (M14): 16.3 µM
- GI50 (COLO 205): 0.46 µM
- CC50 (COLO 205): 5.79 µM
- EC50 [3]: 2 µM
- EC50 [4]: 1.5 µM
- EC50 [6]: 7.3 µM

— ChEMBL document CHEMBL3632581, “Dimers of Melampomagnolide B Exhibit Potent Anticancer Activity against Hematological and Solid Tumor Cells” (J Med Chem, 2015)
